Assay results taken from ChEMBL document CHEMBL4041534, “Treatment of Sepsis Pathogenesis with High Mobility Group Box Protein 1-Regulating Anti-inflammatory Agents” (J Med Chem, 2017).
Calls of active or inactive are those of the source. The rule behind the calls is not given here.

Legend:
[1] = molecular target: T1, High mobility group protein B1 (Mus musculus) (UniProt P63158); test: Inhibition of HMGB1 translocation from nucleus to cytosol in LPS-stimulated mouse RAW264.7 cells assessed as inhibition of NO release at 10 uM measured after 24 hrs by Griess assay relative to control
T1 sequence (whole entry): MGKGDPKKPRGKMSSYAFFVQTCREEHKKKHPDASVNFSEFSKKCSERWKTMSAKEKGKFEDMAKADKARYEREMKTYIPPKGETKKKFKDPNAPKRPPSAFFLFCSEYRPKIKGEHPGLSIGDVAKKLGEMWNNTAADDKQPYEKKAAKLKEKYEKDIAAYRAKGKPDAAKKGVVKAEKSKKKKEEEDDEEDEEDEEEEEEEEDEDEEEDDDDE
Procedure, shortened: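 Raw264.7 cells, seeded 1 day earlier, were moved to serum-free DMEM and exposed to 100 ng/mL LPS with 10 μM compound for 24 h. Supernatant NO was measured with Griess reagent (sulfanilamide/N-(1-naphthyl)ethylenediamine/phosphoric acid) at room temperature, absorbance 548 nm. Inhibition was set against LPS+DMSO wells, blank-corrected, with four control wells. At least three independent experiments.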

[2] = Cytotoxicity against mouse RAW264.7 cells assessed as cell viability at 10 uM in presence of LPS measured after 24 hrs by WST assay relative to control; format: cell-based; conditions: read-out: Activity
Procedure, shortened: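 Raw264.7 cells, seeded 1 day earlier, were washed into serum-free DMEM and given 100 ng/mL LPS plus compound (10 μM) for 24 h. After the supernatant was removed, wells were refilled with 10% FBS DMEM and WST reagent was added for 20 min at 37 °C. Absorbance was read at 450 nm, and viability is relative to vehicle. At least three independent experiments.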

[3] = tested on: RAW264.7; test: Cytotoxicity against mouse RAW264.7 cells assessed as reduction in cell viability at >10 uM in presence of LPS measured after 24 hrs by WST assay; format: cell-based; conditions: raw264.7, 24 h
[4] = molecular target: T1, High mobility group protein B1 (Mus musculus); test: Inhibition of HMGB1 translocation from nucleus to cytosol in LPS-stimulated mouse RAW264.7 cells assessed as inhibition of TNF-alpha production at 10 uM measured after 4 hrs by ELISA relative to control
Procedure, shortened: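 Raw264.7 cells in serum-free DMEM were treated with 100 ng/mL LPS and 10 μM compound (final). After 4 h, medium was diluted in 1% BSA/PBS and secreted TNF-α was quantified by ELISA against a standard curve of TNF-α protein. Inhibition is relative to control. At least three independent experiments.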

[5] = molecular target: T1, High mobility group protein B1 (Mus musculus); test: Inhibition of HMGB1 nuclear translocation in LPS-stimulated mouse RAW264.7 cells at 20 uM pretreated for 1 hr followed by LPS-induction measured after 2 hrs by Hoechst 33342/TRITC staining based immunofluorescence microscopic method
Procedure, shortened: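 Raw264.7 cells on chambered coverglass were pretreated with 20 μM compound for 1 h, then given 500 ng/mL LPS for 2 h. Cells were fixed in 4% paraformaldehyde, permeabilized with methanol at −20 °C, blocked with 2% BSA, and stained with anti-HMGB1 plus TRITC secondary and Hoechst 33342. Imaged by deconvolution fluorescence microscopy. At least three independent experiments.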

[6] = molecular target: T1, High mobility group protein B1 (Mus musculus); test: Inhibition of HMGB1 nuclear translocation in LPS-stimulated mouse RAW264.7 cells assessed as inhibition of IL-6 production at 10 uM pretreated for 1 hr followed by LPS-induction by Western blot analysis
Procedure, shortened: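 Raw264.7 cells were pretreated with 10 μM compound for 1 h, then given 100 ng/mL LPS. IL-6 released into the culture medium was detected by Western blot with ECL chemiluminescence, DMSO as control. At least three independent experiments.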

SMILES	inhibition [1]	viability at 24 h, 10 µM [2]	Activity [3]	inhibition [4]	inhibition [5]	inhibition [6]
CC1(C)Oc2cc(O)ccc2C2C1C=Cn1c(=O)n(-c3ccccc3)c(=O)n12 (centres undefined)	inactive	–	–	–	–	–
CC1(C)Oc2cc(O)ccc2C2C1=CCn1c(=O)n(Cc3ccccc3)c(=O)n12 (centres undefined)	70%	106%	–	–	–	–
CNc1ccc2c(c1)OC(C)(C)C1=CCn3c(=O)n(-c4ccccc4)c(=O)n3C12 (centres undefined)	52%	–	–	–	–	–
COc1ccccc1-n1c(=O)n2n(c1=O)C1C(=CC2)C(C)(C)Oc2cc(O)ccc21 (centres undefined)	66%	115%	–	–	–	–
CC1(C)Oc2cc(O)ccc2C2C1=CCn1c(=O)n(-c3ccc(C(F)(F)F)cc3)c(=O)n12 (centres undefined)	85%	106%	Toxic	–	–	–
COc1cc2c(cc1OC)C1C(=CCn3c(=O)n(-c4ccccc4)c(=O)n31)C(C)(C)O2 (centres undefined)	44%	–	–	–	–	–
COc1cccc(-n2c(=O)n3n(c2=O)C2C(=CC3)C(C)(C)Oc3cc(O)ccc32)c1 (centres undefined)	96%	118%	–	38%	–	–
COc1ccc2c(c1O)OC(C)(C)C1=CCn3c(=O)n(-c4ccccc4)c(=O)n3C12 (centres undefined)	26%	–	–	–	–	–
CC1(C)Oc2cc(O)ccc2C2C1=CCn1c(=O)n(-c3ccc4c(c3)OCO4)c(=O)n12 (centres undefined)	92%	121%	–	46%	Active	Active
CC1(C)Oc2cc(O)ccc2C2C1=CCn1c(=O)n(-c3ccc(C(C)(C)C)cc3)c(=O)n12 (centres undefined)	99%	105%	Toxic	–	–	–
COc1ccc2c(c1)C1C(=CCn3c(=O)n(-c4ccccc4)c(=O)n31)C(C)(C)O2 (centres undefined)	55%	–	–	–	–	–
CC1(C)Oc2cc(O)ccc2C2C1=CCn1c(=O)n(-c3ccc(F)cc3)c(=O)n12 (centres undefined)	87%	109%	–	44%	–	–
CCCCc1ccc(-n2c(=O)n3n(c2=O)C2C(=CC3)C(C)(C)Oc3cc(O)ccc32)cc1 (centres undefined)	99%	50%	Toxic	–	–	–
